# Measurements pooled from the literature.
# Compare with care: the assays were run in different laboratories.
Structure (SMILES),target or system,effect on,technique,concentration,time,endpoint,value
Cc1c(-c2ccc(N3CCc4cccc(C(=O)Nc5nc6ccccc6s5)c4C3)nc2C(=O)NCCOCCOCCOCCNc2cccc3c2C(=O)N(C2CCC(=O)NC2=O)C3=O)cnn1CC12CC3CC(CC(C3)C1)C2 (centres unmarked),MOLT-4,cell growth or viability,MTS,,48 h,IC50,0.0067 µM
Cc1cc(=O)oc2cc(OCCCCSC#N)ccc12,T47D,cell growth or viability,SRB,,,GI50,2.5 µM
Cc1nc(Nc2ncc(C(=O)Nc3c(C)cccc3Cl)s2)cc(N2CC[C@H](O)C2)n1,SU-DHL-2,cell growth or viability,ATP luminescence,10 µM,72 h,inhibition,33%
O=C(O)c1cn(C2CC2)c2cc(N3CCNCC3)c(F)cc2c1=O,Pseudomonas aeruginosa,microbial growth,well diffusion,20 µg/mL,,inhibition zone,3 mm
O=c1[nH]ncc(NN=Cc2cn(-c3ccccc3)nc2-c2cc3ccccc3oc2=O)c1Cl,Jurkat,cell growth or viability,,,48 h,CC50,> 40 µM
O=C(C[C@@H](C(F)F)n1ccc(F)n1)N1CCC(O)(Cn2cnc3c(cnn3-c3ccc(F)cc3)c2=O)CC1,LNCaP,cell growth or viability,CCK-8,0.1235 µM,,viability,18.3%
N#CSCc1cc(=O)oc2cc(O)ccc12,T47D,cell growth or viability,SRB,,,GI50,5.9 µM
Cc1ccc(-c2nn(-c3ccccc3)cc2C=Nc2c(N)nc(S)nc2O)cc1,Jurkat,cell growth or viability,,,48 h,CC50,13.1 µM
